Screening data: PubChem BioAssay, several laboratories
An excerpt weighted towards active compounds, which were near 2.4% of everything screened.
Apaf-1 inh – blocks human Apaf-1 apoptosome activity. O14727. actives 0.71% (n = 330,000). reconstituted apoptosome caspase-3 activity, DEVD-Rh110 fluorescence. inhibition, % at 20 µM; active = inhibition of at least 40% at 20 µM
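Material: reconstituted apoptosome with Apaf-1, cytochrome c, caspase-9, procaspase-3, dATP; medium: pH 7.5 Hepes buffer with CHAPS, BSA, DTT; also added: cytochrome c and DEVD-Rh110 substrate; timing: 30 min plus 50 min, RT; signal: Rh110 fluorescence intensity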
TDP2 absorb – blocks human TDP2 phosphodiesterase activity | actives 0.34% (n = 370,000) | recombinant TDP2, T5PNP hydrolysis, p-nitrophenol absorbance 415 nm | AID 720702 | O95551 | inhibition, % at 12.8 µM;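 active = inhibition above the mean of all tested compounds plus 3 SD, set per campaign, cut at about 25% in these data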
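System: recombinant human TDP2 / Amount: 120 nM TDP2 per well / Also added: 5 mM T5PNP chromogenic substrate / Doses: 12.8 µM single point, 1% DMSO / Incubation: 2 h at 37 °C / Detection: p-Nitrophenol epi absorbance / Evaluation: % inhibition relative to enzyme-containing and enzyme-free wells / Repeats: singlicate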
GSTO1 counter – counter-screen for RBBP9 inhibitors: inhibitors of human GSTO1; inhibition, % at 5.96 µM; actives 1.1% (n = 300,000); recombinant GSTO1, activity-based probe fluorescence polarization; P78417;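 active = inhibition above the campaign mean inhibition plus 3 SD, cut at about 35% in these data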
SIAE inh – blocks human sialic acid acetylesterase | Q9HAT2 | SIAE FP-Rh probe binding, fluorescence polarization | inhibition, % at 9.66 µM | actives 0.69% (n = 370,000);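 active = inhibition above a cutoff: mean of compounds within the control limits plus 3 SD of those, cut at about 17% in these data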
Target sequence (Q9HAT2 whole entry, looked up): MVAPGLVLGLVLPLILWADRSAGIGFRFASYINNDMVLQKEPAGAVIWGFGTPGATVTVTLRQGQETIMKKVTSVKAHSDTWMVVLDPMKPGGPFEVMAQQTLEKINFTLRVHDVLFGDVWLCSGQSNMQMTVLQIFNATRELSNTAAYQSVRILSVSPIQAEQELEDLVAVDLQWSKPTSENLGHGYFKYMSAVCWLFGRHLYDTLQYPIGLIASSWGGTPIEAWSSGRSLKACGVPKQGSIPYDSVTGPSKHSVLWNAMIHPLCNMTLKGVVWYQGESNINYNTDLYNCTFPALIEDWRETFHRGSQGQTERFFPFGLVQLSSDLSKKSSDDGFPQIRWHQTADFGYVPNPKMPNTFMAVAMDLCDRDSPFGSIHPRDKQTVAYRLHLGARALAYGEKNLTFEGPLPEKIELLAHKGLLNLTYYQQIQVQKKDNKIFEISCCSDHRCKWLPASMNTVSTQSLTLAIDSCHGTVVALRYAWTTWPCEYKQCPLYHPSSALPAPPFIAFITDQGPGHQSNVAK
PAD4 FP inh – blocks human protein arginine deiminase 4; recombinant PAD4, RCA probe fluorescence polarization; inhibition, % at 6.36 µM; actives 0.41% (n = 330,000);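 active = percent inhibition above a cutoff equal to the mean of all tested compounds plus 3 SD, cut at about 15% in these data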
TCR CD3 inh – inhibitors of human TCR-CD3 interaction | inhibition, % at 9.4 µM | AID 651800 | actives 0.37% (n = 360,000) | TAMRA-labeled TCR probe fluorescence, biochemical; in the data active = inhibition above about 19%;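 also: recombinant mutant TCR 2C K166C tagged with TAMRA read by polarization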
A number is an active result.

For CCc1ccc(S(=O)(=O)/N=C2\C=CC(=O)c3ccccc32)cc1 the results were Apaf-1 inh 54.7, GSTO1 counter 66.8 and PAD4 FP inh inactive.
For CN(CCCN1c2ccccc2CCc2ccccc21)CC(=O)c1ccc(Cl)cc1 the results were Apaf-1 inh 44.1, GSTO1 counter inactive and PAD4 FP inh inactive.
`Oc1ccc(/C=N/Nc2cc(N3CCOCC3)nc(N3CCOCC3)n2)cc1` gave Apaf-1 inh inactive, TDP2 absorb inactive, GSTO1 counter inactive, SIAE inh inactive, PAD4 FP inh inactive and TCR CD3 inh inactive.
For Cc1ccc(CN2CCN(c3ncccn3)CC2)o1 the results were Apaf-1 inh inactive, TDP2 absorb inactive, GSTO1 counter inactive, SIAE inh inactive, PAD4 FP inh inactive and TCR CD3 inh inactive.
C=CCNC(=O)/C(=C\C=C\c1ccccc1)NC(=O)c1ccccc1Cl was read as Apaf-1 inh inactive, TDP2 absorb inactive, GSTO1 counter inactive, SIAE inh inactive, PAD4 FP inh inactive and TCR CD3 inh inactive.
`O=c1[nH]cc(N=Cc2cc(Cl)cc(Cl)c2O)c(=O)[nH]1` gave Apaf-1 inh inactive, TDP2 absorb inactive, GSTO1 counter 42.2, SIAE inh inactive, PAD4 FP inh inactive and TCR CD3 inh inactive.
`COc1ccc(OC)c2sc(N(CCCN(C)C)C(=O)c3ccc(S(=O)(=O)N4CCc5ccccc5C4)cc3)nc12` gave Apaf-1 inh 54.7, GSTO1 counter inactive and PAD4 FP inh inactive.
`CCOC(=O)c1ccc(N2NC(=O)/C(=C/c3ccc(OC(=O)c4ccco4)c(OC)c3)C2=O)cc1` gave Apaf-1 inh inactive, TDP2 absorb inactive, GSTO1 counter 37.0, SIAE inh inactive, PAD4 FP inh inactive and TCR CD3 inh inactive.
COCCNC(=O)C(=O)N/N=C(\C)CC(=O)Nc1cccnc1 was read as Apaf-1 inh inactive, TDP2 absorb inactive, GSTO1 counter inactive, SIAE inh inactive, PAD4 FP inh inactive and TCR CD3 inh inactive.
Cc1ccc(S(=O)(=O)c2ccccc2)cc1S was read as Apaf-1 inh inactive, GSTO1 counter inactive and PAD4 FP inh 35.9.
`C[C@H](CO)N1C[C@H](C)[C@@H](CN(C)C(=O)Nc2ccc(F)cc2)OCc2cn(nn2)CCCC1=O` gave TDP2 absorb inactive, SIAE inh inactive and TCR CD3 inh inactive.
For COc1ccc(NC(=O)CSc2nnnn2C2CCCC2)c(OC)c1 the results were Apaf-1 inh inactive, TDP2 absorb inactive, SIAE inh inactive and TCR CD3 inh inactive.
`COc1cccc(/C=C2\SC(=S)N(NS(=O)(=O)c3ccccc3)C2=O)c1OC` gave Apaf-1 inh inactive, TDP2 absorb inactive, GSTO1 counter inactive, SIAE inh inactive, PAD4 FP inh inactive and TCR CD3 inh inactive.
`CCN1CCN(CCCNC(=O)c2ccc(/C=C3/Oc4ccccc4N(Cc4cccc(C)c4)C3=O)cc2)CC1` gave Apaf-1 inh 46.8, GSTO1 counter inactive and PAD4 FP inh inactive.
O=C(NCc1ccccc1)c1cccc(S(=O)(=O)N2CCCCC2)c1 was read as Apaf-1 inh inactive, TDP2 absorb inactive, GSTO1 counter inactive, SIAE inh inactive, PAD4 FP inh inactive and TCR CD3 inh inactive.
Screening O=C(Cn1nc(-c2ccccc2Cl)ccc1=O)Nc1ccccc1-c1ccccc1 returned Apaf-1 inh 55.8, TDP2 absorb inactive, GSTO1 counter inactive, SIAE inh inactive, PAD4 FP inh inactive and TCR CD3 inh inactive.
`CC(C)c1onc(C(=O)N2CCOCC2)c1[N+](=O)[O-]` gave Apaf-1 inh inactive, TDP2 absorb inactive, GSTO1 counter inactive, SIAE inh inactive, PAD4 FP inh inactive and TCR CD3 inh inactive.
CC(=O)C1=C(c2ccccc2)NC(=O)NC1c1ccc(O)c(O)c1 (stereo not drawn) was read as Apaf-1 inh inactive, TDP2 absorb inactive, GSTO1 counter 36.9, SIAE inh inactive, PAD4 FP inh inactive and TCR CD3 inh inactive.
`Cc1cccc(N2CCN(C(=O)c3ccoc3C)CC2)c1C` gave Apaf-1 inh inactive, TDP2 absorb inactive, GSTO1 counter inactive, SIAE inh inactive, PAD4 FP inh inactive and TCR CD3 inh inactive.
For O=C1c2cccc3cccc(c23)C(=O)C1(O)O the results were Apaf-1 inh inactive, TDP2 absorb inactive, GSTO1 counter 62.8, SIAE inh inactive, PAD4 FP inh inactive and TCR CD3 inh inactive.
For O=C(NCCc1ccccc1)C(c1cccs1)N(C(=O)CCl)c1ccc(Cl)cc1 (stereo not drawn) the results were Apaf-1 inh inactive, TDP2 absorb inactive, GSTO1 counter 103.4, SIAE inh inactive, PAD4 FP inh inactive and TCR CD3 inh inactive.
Cc1cc(-c2ccccc2)nc2c(Br)c(C(=O)O)nn12 was read as Apaf-1 inh inactive, GSTO1 counter inactive and PAD4 FP inh inactive.
CC1CCCCN1S(=O)(=O)c1ccc(C(=O)N(CCCN(C)C)c2nc3ccc(Br)cc3s2)cc1 (stereo not drawn) was read as Apaf-1 inh 67.3, TDP2 absorb inactive, GSTO1 counter inactive, SIAE inh inactive, PAD4 FP inh inactive and TCR CD3 inh inactive.
Screening NNC(=O)c1ccc2nc(-c3ccc(Br)cc3)cn2c1 returned Apaf-1 inh inactive, TDP2 absorb inactive, GSTO1 counter inactive, SIAE inh inactive, PAD4 FP inh inactive and TCR CD3 inh inactive.
For CC1=CC(=O)c2c(O)ccc(O)c2C1=O the results were GSTO1 counter 68.6 and PAD4 FP inh 23.2.
For CC1=CC(=Nc2c(C)n(C)n(-c3ccccc3)c2=O)C=C(C)C1=O the results were Apaf-1 inh inactive, TDP2 absorb inactive, GSTO1 counter 50.5, SIAE inh inactive, PAD4 FP inh inactive and TCR CD3 inh inactive.
Cc1sc(N)c(C(=O)c2ccccc2Cl)c1C was read as Apaf-1 inh inactive, TDP2 absorb inactive, GSTO1 counter inactive, SIAE inh inactive, PAD4 FP inh inactive and TCR CD3 inh inactive.
Cc1sc2ncnc(SCC(=O)NC3CCCC3)c2c1C was read as Apaf-1 inh inactive, TDP2 absorb inactive, GSTO1 counter inactive, SIAE inh inactive, PAD4 FP inh inactive and TCR CD3 inh inactive.
`CCN1CCN(Cc2ccc(NC(=O)c3cc(NC(=O)c4cncc(-c5ccc(C#N)cc5)c4)cc(OC)c3)cc2C(F)(F)F)CC1` gave Apaf-1 inh 53.8, TDP2 absorb inactive, GSTO1 counter inactive, SIAE inh inactive, PAD4 FP inh inactive and TCR CD3 inh inactive.
